Common to all, as to assay type: functional
In experiment [1] the test system is Saccharomyces cerevisiae. Kind of experiment: Antifungal activity against Saccharomyces cerevisiae BY4741 assessed as growth rate at 2 ug/ml (reference value: 0.144%).
Experiment [2] has as its system Saccharomyces cerevisiae. The experiment is described as follows: Antifungal activity against Saccharomyces cerevisiae BY4741 harboring human CYP51 assessed as growth rate at 1 ug/ml (reference value: 0.157%). To be noted: at 1 µg/mL.
The test system of experiment [3] is Saccharomyces cerevisiae. The experiment is described as follows: Antifungal activity against Saccharomyces cerevisiae BY4741 assessed as growth rate at 0.5 ug/ml (reference value: 0.144%).
The test system of experiment [4] is Saccharomyces cerevisiae. Kind of experiment: Antifungal activity against Saccharomyces cerevisiae BY4741 harboring human CYP51 assessed as growth rate at 2 ug/ml (reference value: 0.157%). To be noted: at 2 µg/mL.
Experiment [5] deals with Saccharomyces cerevisiae. The experiment is described as follows: Antifungal activity against Saccharomyces cerevisiae BY4741 harboring human CYP51 by broth microdilution method. An outline of the steps: (§1)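 Adapted CLSI M-27A broth microdilution for S. cerevisiae, run in triplicate. Overnight cultures were diluted in YM, pH 7.0, to 2.5 x 10^3 cells/ml, with drug diluted in YM over 0 to 16 or 0 to 128 µg/ml depending on azole. Plates were incubated 48 h at 30°C. MIC was the concentration giving 80% growth inhibition.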
Background: Broth dilution looks for growth in wells or tubes with falling amounts of substance.

In experiment [6] the test system is Saccharomyces cerevisiae. Kind of experiment: Antifungal activity against Saccharomyces cerevisiae BY4741 harboring human CYP51 assessed as growth rate at 0.5 ug/ml (reference value: 0.157%). To be noted: at 0.5 µg/mL.
The subject of experiment [7] is Saccharomyces cerevisiae. Kind of experiment: Antifungal activity against wild-type Saccharomyces cerevisiae BY4741 by broth microdilution method. Summed up: as §1
Experiment [8] deals with Saccharomyces cerevisiae. The experiment is described as follows: Antifungal activity against Saccharomyces cerevisiae BY4741 assessed as growth rate at 1 ug/ml (reference value: 0.144%).
The subject of experiment [9] is Saccharomyces cerevisiae. Kind of experiment: Antifungal activity against Saccharomyces cerevisiae BY4741 harboring human CYP51 assessed as accumulation of lanosterol at 16 ug/ml (reference value: 23+/- 1.08 %).
In experiment [10] the test system is Saccharomyces cerevisiae. The experiment is described as follows: Antifungal activity against wild-type Saccharomyces cerevisiae BY4741 assessed as accumulation of 14-alpha-methylergosta-8,24(28)-dien-3beta-6alpha-diol at 16 ug/ml.
Experiment [11] deals with Saccharomyces cerevisiae. The experiment is described as follows: Antifungal activity against Saccharomyces cerevisiae BY4741 harboring human CYP51 assessed as accumulation of ergosterol at 16 ug/ml (reference value: 54+/- 0.82 %).
Experiment [12] deals with Saccharomyces cerevisiae. The experiment is described as follows: Antifungal activity against Saccharomyces cerevisiae BY4741 harboring human CYP51 assessed as growth rate at 16 ug/ml (reference value: 0.157%). To be noted: at 16 µg/mL.
Experiment [13] deals with Saccharomyces cerevisiae. The experiment is described as follows: Antifungal activity against Saccharomyces cerevisiae BY4741 assessed as growth rate at 8 ug/ml (reference value: 0.144%).
Experiment [14] relates to Saccharomyces cerevisiae. Kind of experiment: Antifungal activity against wild-type Saccharomyces cerevisiae BY4741 assessed as accumulation of lanosterol at 16 ug/ml (reference value: 17+/- 1.22 %).
Experiment [15] has as its system Saccharomyces cerevisiae. Kind of experiment: Antifungal activity against Saccharomyces cerevisiae BY4741 harboring human CYP51 assessed as accumulation of 14-alpha-methylergosta-8,24(28)-dien-3beta-6alpha-diol at 16 ug/ml.
Experiment [16] concerns Saccharomyces cerevisiae. The experiment is described as follows: Antifungal activity against Saccharomyces cerevisiae BY4741 assessed as growth rate at 16 ug/ml (reference value: 0.144%).
The test system of experiment [17] is Saccharomyces cerevisiae. The experiment is described as follows: Antifungal activity against Saccharomyces cerevisiae BY4741 harboring human CYP51 assessed as growth rate at 8 ug/ml (reference value: 0.157%). To be noted: at 8 µg/mL.
Experiment [18] relates to Saccharomyces cerevisiae. The experiment is described as follows: Antifungal activity against wild-type Saccharomyces cerevisiae BY4741 assessed as accumulation of 14-alpha-methylergosta-8,24(28)-dien-3beta-6alpha-diol at 8 ug/ml.
Experiment [19] relates to Saccharomyces cerevisiae. The experiment is described as follows: Antifungal activity against Saccharomyces cerevisiae BY4741 harboring human CYP51 assessed as accumulation of 14-alpha-methylergosta-8,24(28)-dien-3beta-6alpha-diol at 8 ug/ml.
In experiment [20] the test system is Saccharomyces cerevisiae. Kind of experiment: Antifungal activity against Saccharomyces cerevisiae BY4741 harboring human CYP51 assessed as growth rate at 4 ug/ml (reference value: 0.157%). The following applies: at 4 µg/mL.
The subject of experiment [21] is Saccharomyces cerevisiae. The experiment is described as follows: Antifungal activity against wild-type Saccharomyces cerevisiae BY4741 assessed as accumulation of ergosterol at 8 ug/ml (reference value: 57+/- 1.00 %).
The test system of experiment [22] is Saccharomyces cerevisiae. Kind of experiment: Antifungal activity against Saccharomyces cerevisiae BY4741 harboring human CYP51 assessed as accumulation of ergosterol at 8 ug/ml (reference value: 54+/- 0.82 %).
Experiment [23] relates to Saccharomyces cerevisiae. Kind of experiment: Antifungal activity against wild-type Saccharomyces cerevisiae BY4741 assessed as accumulation of lanosterol at 8 ug/ml (reference value: 17+/- 1.22 %).
In experiment [24] the test system is Saccharomyces cerevisiae. Kind of experiment: Antifungal activity against Saccharomyces cerevisiae BY4741 assessed as growth rate at 4 ug/ml (reference value: 0.144%).
The test system of experiment [25] is Saccharomyces cerevisiae. The experiment is described as follows: Antifungal activity against Saccharomyces cerevisiae BY4741 harboring human CYP51 assessed as accumulation of lanosterol at 4 ug/ml (reference value: 23+/- 1.08 %).
For experiment [26], the system named is Saccharomyces cerevisiae. Kind of experiment: Antifungal activity against Saccharomyces cerevisiae BY4741 harboring human CYP51 assessed as accumulation of ergosterol at 4 ug/ml (reference value: 54+/- 0.82 %).
Experiment [27] deals with Saccharomyces cerevisiae. Kind of experiment: Antifungal activity against wild-type Saccharomyces cerevisiae BY4741 assessed as accumulation of 14-alpha-methylergosta-8,24(28)-dien-3beta-6alpha-diol at 4 ug/ml.
For experiment [28], the system named is Saccharomyces cerevisiae. Kind of experiment: Antifungal activity against wild-type Saccharomyces cerevisiae BY4741 assessed as accumulation of ergosterol at 4 ug/ml (reference value: 57+/- 1.00 %).
The test system of experiment [29] is Saccharomyces cerevisiae. Kind of experiment: Antifungal activity against Saccharomyces cerevisiae BY4741 harboring human CYP51 assessed as accumulation of 14-alpha-methylergosta-8,24(28)-dien-3beta-6alpha-diol at 4 ug/ml.
For experiment [30], the system named is Saccharomyces cerevisiae. The experiment is described as follows: Antifungal activity against wild-type Saccharomyces cerevisiae BY4741 assessed as accumulation of lanosterol at 4 ug/ml (reference value: 17+/- 1.22 %).
In experiment [31] the test system is Saccharomyces cerevisiae. The experiment is described as follows: Antifungal activity against Saccharomyces cerevisiae BY4741 assessed as growth rate at 0.25 ug/ml (reference value: 0.144%).
Experiment [32] concerns Saccharomyces cerevisiae. Kind of experiment: Antifungal activity against Saccharomyces cerevisiae BY4741 harboring human CYP51 assessed as accumulation of ergosterol at 0.25 ug/ml (reference value: 54+/- 0.82 %).
Experiment [33] has as its system Saccharomyces cerevisiae. Kind of experiment: Antifungal activity against Saccharomyces cerevisiae BY4741 harboring human CYP51 assessed as growth rate at 0.25 ug/ml (reference value: 0.157%). To be noted: at 0.25 µg/mL.
Experiment [34] has as its system Saccharomyces cerevisiae. The experiment is described as follows: Antifungal activity against Saccharomyces cerevisiae BY4741 harboring human CYP51 assessed as accumulation of lanosterol at 0.25 ug/ml (reference value: 23+/- 1.08 %).
For experiment [35], the system named is Saccharomyces cerevisiae. The experiment is described as follows: Antifungal activity against Saccharomyces cerevisiae BY4741 harboring human CYP51 assessed as accumulation of 14-alpha-methylergosta-8,24(28)-dien-3beta-6alpha-diol at 0.25 ug/ml.
The test system of experiment [36] is Saccharomyces cerevisiae. The experiment is described as follows: Antifungal activity against Saccharomyces cerevisiae BY4741 assessed as growth rate at 0.125 ug/ml (reference value: 0.144%).
For experiment [37], the system named is Saccharomyces cerevisiae. The experiment is described as follows: Antifungal activity against Saccharomyces cerevisiae BY4741 harboring human CYP51 assessed as growth rate at 0.125 ug/ml (reference value: 0.157%). The following applies: at 0.125 µg/mL.
Experiment [38] concerns Saccharomyces cerevisiae. Kind of experiment: Antifungal activity against wild-type Saccharomyces cerevisiae BY4741 assessed as accumulation of ergosterol at 0.25 ug/ml (reference value: 57+/- 1.00 %).
The test system of experiment [39] is Saccharomyces cerevisiae. The experiment is described as follows: Antifungal activity against wild-type Saccharomyces cerevisiae BY4741 assessed as accumulation of lanosterol at 0.25 ug/ml (reference value: 17+/- 1.22 %).
For experiment [40], the system named is Saccharomyces cerevisiae. The experiment is described as follows: Antifungal activity against wild-type Saccharomyces cerevisiae BY4741 assessed as accumulation of 14-alpha-methylergosta-8,24(28)-dien-3beta-6alpha-diol at 0.25 ug/ml.

In brackets after ≈: the same amount, converted by molar mass.

What is called MIC is the least concentration at which growth counts as inhibited. Read a high MIC as a need for much substance.

With `Clc1ccccc1C(c1ccccc1)(c1ccccc1)n1ccnc1` [CLOTRIMAZOLE], the Activity amounted to 0.088% in [1]; 0.173% in [2]; 0.11% in experiment [3]; 0.169% in experiment [4]; 0.162% in [6]; 0.123% in experiment [8]. The minimum inhibitory concentration (MIC) in experiment [5] and in experiment [7] was 8 µg/mL (≈ 23.2 µM) throughout.
For `Clc1ccc(COC(Cn2ccnc2)c2ccc(Cl)cc2Cl)cc1` (stereo not drawn) [ECONAZOLE], the Activity in experiment [2] was found to be 0.157%; in [8] it was 0.084%. The MIC in [5] and in experiment [7] was 8 µg/mL (≈ 21 µM) in each case.
In the case of `OC(Cn1cncn1)(Cn1cncn1)c1ccc(F)cc1F` [FLUCONAZOLE], the MIC is more than 128 µg/mL in [5] and 8 µg/mL (≈ 26.1 µM) in experiment [7]. Besides, the Activity in experiment [9] came to 24%; in [10] it was 29%; in experiment [11] it was 46%; in [12], 0.171%; in experiment [13] it was 0.036%; in experiment [14] it was 42%. For the same molecule, the Activity in experiment [15] turned out to be 6%; in experiment [16], 0.03%; in [17] it was 0.16%.
Turning to `CCC(C)n1ncn(-c2ccc(N3CCN(c4ccc(OCC5COC(Cn6cncn6)(c6ccc(Cl)cc6Cl)O5)cc4)CC3)cc2)c1=O` (stereo not drawn) [ITRACONAZOLE], the Activity in [1] stood at 0.044%; in experiment [2], 0.176%; in experiment [3], 0.042%; in experiment [18], 24%; in [4], 0.17%; in [19] it was 5%. For the same molecule, the Activity in experiment [20] was determined as 0.136%; in experiment [21] it was 6%; in experiment [6], 0.166%; in experiment [12], 0.136%; in [22] it was 52%; in experiment [23] it was 42%. Further, the Activity worked out at 0.039% in experiment [24]; 0.036% in experiment [13]; 0.042% in experiment [8]; 0.035% in experiment [16]; 0.164% in [17]. The MIC was more than 128 µg/mL in [5] and 1 µg/mL (≈ 1.42 µM) in experiment [7].
`CC(=O)N1CCN(c2ccc(OCC3COC(Cn4ccnc4)(c4ccc(Cl)cc4Cl)O3)cc2)CC1` (stereo not drawn) [KETOCONAZOLE]: the Activity in [1] is 0.088%; in experiment [25], 27%; in [4], 0.188%; in experiment [26] it was 51%; in experiment [20], 0.204%; in experiment [24], 0.06%. For the same molecule, the Activity in experiment [27] was 19%; in experiment [13] it was 0.039%; in [28], 12%; in [29], 7%; in [30] it was 35%; in [17], 0.119%. Further, the MIC amounted to 8 µg/mL (≈ 15.1 µM) in experiment [5] and 1 µg/mL (≈ 1.88 µM) in [7].
As to `Clc1ccc(COC(Cn2ccnc2)c2ccc(Cl)cc2Cl)c(Cl)c1` (stereo not drawn) [MICONAZOLE], the Activity in [1] came out at 0.023%; in experiment [2] it was 0.141%; in experiment [3], 0.024%; in experiment [4], 0.167%; in experiment [6], 0.174%; in experiment [8], 0.034%. Further, the MIC in experiment [5] and in experiment [7] was 8 µg/mL (≈ 19.2 µM) each time.
As for `C[C@@H](c1ncncc1F)[C@](O)(Cn1cncn1)c1ccc(F)cc1F` [VORICONAZOLE], the Activity is given as 0.046% in experiment [31]; 0.051% in [1]; 0.156% in experiment [2]; 0.046% in experiment [3]; 0.154% in experiment [4]; 49% in experiment [32]. Further, the Activity worked out at 0.159% in [33]; 27% in [34]; 0.154% in [20]; 0.153% in [6]; 0.159% in experiment [12]; 0.043% in experiment [24]. The Activity in [35] was 4%; in experiment [13], 0.043%; in experiment [36], 0.057%; in [37] it was 0.157%; in [8], 0.039%; in [38], 10%. The Activity in [39] worked out at 35%; in experiment [40], 24%; in experiment [16] it was 0.039%; in experiment [17] it was 0.168%. Besides, the MIC was more than 128 µg/mL in experiment [5] and 0.125 µg/mL (≈ 0.358 µM) in experiment [7].
